Laboratory results as given in PubChem BioAssay AID651950 (The Scripps Research Institute Molecular Screening Center, 2012).
Calls of active or inactive are those of the source. The rule behind the calls is not given here.

Test: Hsp70 transcriptional activators, SAR follow-up, cell-based, HeLa, Hsp70 promoter luciferase, luminescence (AID 651950)
Settings: HeLa hsp70.1pr-luc reporter; at 99 µM (top of the series)
Summary of the method: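 Read-out: % activation relative to DMSO and MG132 controls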

Structure (SMILES) | activation
O=C1/C(=C/c2ccncc2)CCC/C1=C\c1ccncc1 | -1.1% (active)
O=C1NC(=O)N(c2cccc(Br)c2)C(=O)/C1=C/C=C/c1ccccc1 | -0.8% (active)
O=c1c([N+](=O)[O-])c(Cl)c2ccccc2n1Cc1ccccc1 | -0.4% (inactive)
COc1cc(C(=O)/C(=C/c2cccnc2)c2nc3ccccc3o2)cc(OC)c1OC | -1.5% (inactive)
O=C1NC(=O)N(c2cccc(Cl)c2)C(=O)/C1=C\C=C\c1ccccc1 | -0.7% (active)
O=[N+]([O-])c1c(Nc2ccc(Cl)cc2)cc(Cl)c2nonc12 | -0.9% (active)
COc1cccc(N2C(=O)NC(=O)/C(=C/C=C/c3ccccc3[N+](=O)[O-])C2=O)c1 | -1.6% (inactive)
